Results: ChEMBL document CHEMBL3091449, “Synthesis and antimicrobial profile of N-substituted imidazolium oximes and their monoquaternary salts against multidrug resistant bacteria” (2013)
≈ marks a conversion by molar mass, not a printed value.

Assays:
Type in all cases: functional
[1] = test system: Klebsiella pneumoniae; test: Antibacterial activity against Klebsiella pneumoniae FNSST 011 after 18 to 24 hrs by two-fold broth microdilution assay
Summary of the method: (§1)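 CLSI two-fold broth microdilution was used. Compounds were dissolved in DMSO, brought to 10 mg/mL in medium, then serially diluted in Mueller Hinton broth over 400–0.09 µg/mL. Overnight MHB cultures were diluted to 10^6 CFU/mL, and 10 µL was added per well. Plates were incubated 18–24 h at 37 °C, then 0.2 mg/mL INT was added for 30 min at 37 °C. MIC was the lowest concentration with no visible growth or pink colour, triplicate.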

[2] = test system: Klebsiella pneumoniae; test: Antibacterial activity against Klebsiella pneumoniae FNSST 011 assessed as diameter of zone of inhibition at 250 ug/disc after 24 hrs by disc diffusion method; conditions: FNSST 011, 24 h, read-out: DIZ
Summary of the method: (§2)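 Bacteria were grown overnight at 37 °C in TSB to about 10^6 cfu/mL, and 100 µL was spread on Mueller Hinton agar. Sterile 6 mm discs were each loaded with 25 µL of a 10 mg/mL stock in 96% ethanol, giving 250 µg/disc. Ethanol served as the negative control. Plates were incubated 24 h at 37 °C. Inhibition zone diameter was measured including the disc, in triplicate, as mean ± SE.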

[3] = test system: Aeromonas hydrophila; test: Antibacterial activity against Aeromonas hydrophila FNSST 014 assessed as diameter of zone of inhibition at 250 ug/disc after 24 hrs by disc diffusion method; conditions: FNSST 014, 24 h, read-out: DIZ; summary of the method: as §2
[4] = test system: Enterococcus faecalis; test: Antibacterial activity against Enterococcus faecalis ATCC 29212 assessed as diameter of zone of inhibition at 250 ug/disc after 24 hrs by disc diffusion method; conditions: ATCC 29212, 24 h, read-out: DIZ; summary of the method: as §2
[5] = test system: Pseudomonas aeruginosa; test: Antibacterial activity against Pseudomonas aeruginosa FNSST 982 after 18 to 24 hrs by two-fold broth microdilution assay; summary of the method: as §1
[6] = test system: Escherichia coli; test: Antibacterial activity against Escherichia coli FNSST 982 after 18 to 24 hrs by two-fold broth microdilution assay; summary of the method: as §1
[7] = test system: Enterococcus faecalis; test: Antibacterial activity against Enterococcus faecalis ATCC 29212 after 18 to 24 hrs by two-fold broth microdilution assay; summary of the method: as §1
[8] = test system: Candida albicans; test: Antifungal activity against Candida albicans ATCC 10231 assessed as diameter of zone of inhibition at 250 ug/disc after 48 hrs by disc diffusion method; conditions: ATCC 10231, 48 h, read-out: DIZ
Summary of the method: (§3)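 Fungi were grown overnight at 30 °C in Sabouraud dextrose broth to 10^4 cfu/mL, and 100 µL was spread on Sabouraud dextrose agar. 6 mm discs carried 250 µg (25 µL of a 10 mg/mL stock in 96% ethanol), with ethanol as the negative control. Incubation was at 30 °C for 48 h (yeast) or 72 h (molds). Zone diameter was read including the disc, in triplicate, mean ± SE.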

[9] = test system: Clostridium perfringens; test: Antibacterial activity against Clostridium perfringens FNSST 4999 after 18 to 24 hrs by two-fold broth microdilution assay
Summary of the method: (§4)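 CLSI two-fold broth microdilution. Compounds dissolved in DMSO, 10 mg/mL stock, serially diluted to 400–0.09 µg/mL in Mueller Hinton broth. Wells inoculated with 10^6 CFU/mL bacteria and incubated 18–24 h at 37 °C. 0.2 mg/mL INT added for 30 min. MIC taken as the lowest concentration with no visible growth or pink colour. Triplicate.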

[10] = test system: Talaromyces funiculosus; test: Antifungal activity against Penicillium funiculosum FNSST 3724 assessed as diameter of zone of inhibition at 250 ug/disc after 72 hrs by disc diffusion method; conditions: FNSST 3724, 72 h, read-out: DIZ; summary of the method: as §3
[11] = test system: Clostridium perfringens; test: Antibacterial activity against Clostridium perfringens FNSST 4999 assessed as diameter of zone of inhibition at 250 ug/disc after 24 hrs by disc diffusion method; conditions: FNSST 4999, 24 h, read-out: DIZ
Summary of the method: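 Disc diffusion per CLSI: 100 µL of 10^6 cfu/mL bacterial suspension spread on Mueller Hinton agar. 6 mm discs loaded with 25 µL of 10 mg/mL compound stock in 96% ethanol (250 µg/disc); ethanol as negative control. Incubated 24 h at 37 °C. Inhibition zone diameter measured in mm including the disc, triplicate, reported as mean ± SE.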

[12] = test system: Bacillus cereus; test: Antibacterial activity against Bacillus cereus ATCC 11778 after 18 to 24 hrs by two-fold broth microdilution assay; summary of the method: as §1
[13] = test system: Escherichia coli; test: Antibacterial activity against Escherichia coli FNSST 982 assessed as diameter of zone of inhibition at 250 ug/disc after 24 hrs by disc diffusion method; conditions: FNSST 982, 24 h, read-out: DIZ; summary of the method: as §2
[14] = test system: Staphylococcus aureus; test: Antibacterial activity against Staphylococcus aureus ATCC 25923 assessed as diameter of zone of inhibition at 250 ug/disc after 24 hrs by disc diffusion method; conditions: ATCC 25923, 24 h, read-out: DIZ; summary of the method: as §2
[15] = test system: Aeromonas hydrophila; test: Antibacterial activity against Aeromonas hydrophila FNSST 014 after 18 to 24 hrs by two-fold broth microdilution assay; summary of the method: as §1
[16] = test system: Bacillus cereus; test: Antibacterial activity against Bacillus cereus ATCC 11778 assessed as diameter of zone of inhibition at 250 ug/disc after 24 hrs by disc diffusion method; conditions: ATCC 11778, 24 h, read-out: DIZ; summary of the method: as §2
[17] = test system: Staphylococcus aureus; test: Antibacterial activity against Staphylococcus aureus ATCC 25923 after 18 to 24 hrs by two-fold broth microdilution assay; summary of the method: as §1
[18] = test system: Pseudomonas aeruginosa; test: Antibacterial activity against Pseudomonas aeruginosa FNSST 982 assessed as diameter of zone of inhibition at 250 ug/disc after 24 hrs by disc diffusion method; conditions: FNSST 982, 24 h, read-out: DIZ; summary of the method: as §2
[19] = test system: Aspergillus fumigatus; test: Antifungal activity against Aspergillus fumigatus FNSST 3833 assessed as diameter of zone of inhibition at 250 ug/disc after 72 hrs by disc diffusion method; conditions: FNSST 3833, 72 h, read-out: DIZ; summary of the method: as §3
[20] = test system: Enterobacter cloacae; test: Antibacterial activity against TEM-1/SHV-12 expressing Enterobacter cloacae isolate 306 after 18 to 24 hrs by two-fold broth microdilution assay
[21] = test system: Pseudomonas aeruginosa; test: Antibacterial activity against GIM-1 expressing Pseudomonas aeruginosa isolate 197 after 18 to 24 hrs by two-fold broth microdilution assay; summary of the method: as §1
[22] = test system: Acinetobacter baumannii; test: Antibacterial activity against SIM-1 expressing Acinetobacter baumannii isolate 170 after 18 to 24 hrs by two-fold broth microdilution assay; summary of the method: as §4
[23] = test system: Escherichia coli; test: Antibacterial activity against TEM-1/SHV-12 expressing Escherichia coli isolate 237 after 18 to 24 hrs by two-fold broth microdilution assay; summary of the method: as §4
[24] = test system: Stenotrophomonas maltophilia; test: Antibacterial activity against […] expressing Stenotrophomonas maltophilia isolate 125 after 18 to 24 hrs by two-fold broth microdilution assay; summary of the method: as §1
[25] = test system: Aeromonas caviae; test: Antibacterial activity against […] expressing Aeromonas caviae isolate 258 after 18 to 24 hrs by two-fold broth microdilution assay; summary of the method: as §1
[26] = test system: Enterobacter cloacae; test: Antibacterial activity against CTX-15 expressing Enterobacter cloacae isolate 51 after 18 to 24 hrs by two-fold broth microdilution assay
[27] = test system: Enterobacter cloacae; test: Antibacterial activity against TEM-1/CTX-M-15 expressing Enterobacter cloacae isolate 62 after 18 to 24 hrs by two-fold broth microdilution assay
[28] = test system: Escherichia coli; test: Antibacterial activity against […] expressing Escherichia coli isolate 235 after 18 to 24 hrs by two-fold broth microdilution assay; summary of the method: as §4
[29] = test system: Escherichia coli; test: Antibacterial activity against […] expressing Escherichia coli isolate 4024 after 18 to 24 hrs by two-fold broth microdilution assay; summary of the method: as §4
[30] = test system: Aeromonas caviae; test: Antibacterial activity against TEM-1/CTX-M-15 expressing Aeromonas caviae isolate 260 after 18 to 24 hrs by two-fold broth microdilution assay; summary of the method: as §1
[31] = test system: Aeromonas hydrophila; test: Antibacterial activity against TEM-1/SHV-12 expressing Aeromonas hydrophila isolate 268 after 18 to 24 hrs by two-fold broth microdilution assay; summary of the method: as §1
[32] = test system: Klebsiella pneumoniae; test: Antibacterial activity against TEM-1/SHV-12 expressing Klebsiella pneumoniae isolate 303 after 18 to 24 hrs by two-fold broth microdilution assay; summary of the method: as §1
[33] = test system: Kluyvera intermedia; test: Antibacterial activity against TEM-1/SHV-12/[…] expressing Enterobacter intermedius isolate 243 after 18 to 24 hrs by two-fold broth microdilution assay; summary of the method: as §1

SMILES	MIC [1]	zone of inhibition at 250 µg/disc [2]	zone of inhibition at 250 µg/disc [3]	zone of inhibition at 250 µg/disc [4]	MIC [5]	MIC [6]	MIC [7]	zone of inhibition at 250 µg/disc [8]	MIC [9]	zone of inhibition at 250 µg/disc [10]	zone of inhibition at 250 µg/disc [11]	MIC [12]	zone of inhibition at 250 µg/disc [13]	zone of inhibition at 250 µg/disc [14]	MIC [15]	zone of inhibition at 250 µg/disc [16]	MIC [17]	zone of inhibition at 250 µg/disc [18]	zone of inhibition at 250 µg/disc [19]	MIC [20]	further results
Cc1ccc(-n2ccnc2/C=N/O)cc1	100 µg/mL (≈ 497 µM)	9.3 mm	15.7 mm	13.8 mm	50 µg/mL (≈ 248 µM)	25 µg/mL (≈ 124 µM)	50 µg/mL (≈ 248 µM)	20.2 mm	100 µg/mL (≈ 497 µM)	15.4 mm	12.6 mm	50 µg/mL (≈ 248 µM)	14.9 mm	18.5 mm	25 µg/mL (≈ 124 µM)	14.6 mm	32 µg/mL (≈ 159 µM)	10.9 mm	16.3 mm	–	–
CN(C)[C@@H]1C(O)=C(C(N)=O)C(=O)[C@@]2(O)C(O)=C3C(=O)c4c(O)cccc4[C@@](C)(O)[C@H]3C[C@@H]12 [TETRACYCLINE]	–	–	–	–	–	–	–	–	–	–	–	–	–	–	–	–	–	–	–	16 µg/mL (≈ 36 µM)	MIC [21]: > 8 µg/mL; MIC [22]: 64 µg/mL (≈ 144 µM); MIC [23]: 128 µg/mL (≈ 288 µM); MIC [24]: 128 µg/mL (≈ 288 µM); MIC [25]: 64 µg/mL (≈ 144 µM); MIC [26]: 64 µg/mL (≈ 144 µM); MIC [27]: 16 µg/mL (≈ 36 µM); MIC [28]: 32 µg/mL (≈ 72 µM); MIC [29]: 16 µg/mL (≈ 36 µM); MIC [30]: 128 µg/mL (≈ 288 µM); MIC [31]: 8 µg/mL (≈ 18 µM); MIC [32]: 256 µg/mL (≈ 576 µM); MIC [33]: 16 µg/mL (≈ 36 µM)
O/N=C/c1n(Cc2ccccc2)cc[n+]1Cc1ccccc1.[Br-]	42 µg/mL	18.6 mm	17.1 mm	17.1 mm	62.5 µg/mL	100 µg/mL	12.5 µg/mL	20.9 mm	25 µg/mL	17.6 mm	18.3 mm	75 µg/mL	14.2 mm	14.2 mm	50 µg/mL	15.5 mm	12.5 µg/mL	12.4 mm	20.9 mm	–	–
O/N=C/c1nccn1-c1ccc(F)cc1	100 µg/mL (≈ 487 µM)	10.3 mm	15.3 mm	12.2 mm	50 µg/mL (≈ 244 µM)	25 µg/mL (≈ 122 µM)	25 µg/mL (≈ 122 µM)	18.9 mm	100 µg/mL (≈ 487 µM)	18.6 mm	8.6 mm	50 µg/mL (≈ 244 µM)	14.8 mm	12.4 mm	25 µg/mL (≈ 122 µM)	14 mm	100 µg/mL (≈ 487 µM)	9.8 mm	15 mm	–	–
C[C@@H](O)[C@H]1C(=O)N2C(C(=O)O)=C(SCCNC=N)C[C@H]12 [IMIPENEM ANHYDROUS]	–	–	–	–	–	–	–	–	–	–	–	–	–	–	–	–	–	–	–	0.25 µg/mL (≈ 0.835 µM)	MIC [21]: > 8 µg/mL; MIC [22]: 8 µg/mL (≈ 26.7 µM); MIC [23]: 0.125 µg/mL (≈ 0.418 µM); MIC [24]: 0.12 µg/mL (≈ 0.401 µM); MIC [25]: 0.25 µg/mL (≈ 0.835 µM); MIC [26]: 8 µg/mL (≈ 26.7 µM); MIC [27]: 0.25 µg/mL (≈ 0.835 µM); MIC [28]: 0.06 µg/mL (≈ 0.2 µM); MIC [30]: 2 µg/mL (≈ 6.68 µM); MIC [31]: 0.06 µg/mL (≈ 0.2 µM); MIC [32]: 0.12 µg/mL (≈ 0.401 µM); MIC [33]: 0.12 µg/mL (≈ 0.401 µM)
